Test results from PMC9907348 (Molecular Pharmaceutics, 2023).

Test: Intravital two-photon microscopy of renal disposition
Assay type: in vivo, Munich Wistar Frömter rats
Settings: rat; for course of subapical brush border fluorescence / vascular fluorescence after infusion: single iv bolus ∼300 μg/kg; for course of subapical brush border fluorescence: infusion movie ∼2 min 10 s to 300 s
Summary of the method: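 Munich Wistar Frömter rats (9–12 weeks), fed ad libitum, with temperature monitored. Outer-cortex glomeruli with visible S1 proximal tubule openings were marked before a bolus of TAMRA- or TAMRA/QSY7-labelled peptide via an indwelling jugular line. 40 kDa FITC-dextran outlined the brush border. Two-photon excitation was at 800 nm (2.0% transmissivity), imaging for ~60 min. Fluorescence was measured over capillary-loop and subapical brush border regions.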

[1] = iv, intravital two-photon microscopy
[2] = intravital two-photon microscopy
[3] = iv, postinjection, 40 kDa FITC-dextran given just before

Row | Substance | glomerular filtration [1] | proximal tubule (PTEC) binding and endocytosis [1] | course of subapical brush border fluorescence | vascular fluorescence after infusion [2] | time at which fluorescence was detected within apical vesicular arrangements [3] [s] | time at which fluorescence within apical vesicular arrangements became marked [3] [s]
1 | 5-TAMRA exenatide [TAMRA-Ex] | rapid glomerular filtration | rapid and extensive proximal tubule binding and endocytosis | rapid appearance | immediate and pronounced detection of fluorescence |  | 
2 | 5-TAMRA-QSY7 exenatide [FRET-Ex] |  |  | protracted linear increase | virtually undetectable | ≤ 80 | ≤ 200
